{
  "source": "ChEMBL document CHEMBL2169781",
  "about": "“Discovery and biological evaluation of a novel class of dual microsomal prostaglandin E2 synthase-1/5-lipoxygenase inhibitors based on 2-[(4,6-diphenethoxypyrimidin-2-yl)thio]hexanoic acid” (J Med Chem, 2011)",
  "key": {"[1]": {"biological_target": "T1, Polyunsaturated fatty acid 5-lipoxygenase (Homo sapiens) (UniProt P09917)", "T1 sequence (whole entry)": "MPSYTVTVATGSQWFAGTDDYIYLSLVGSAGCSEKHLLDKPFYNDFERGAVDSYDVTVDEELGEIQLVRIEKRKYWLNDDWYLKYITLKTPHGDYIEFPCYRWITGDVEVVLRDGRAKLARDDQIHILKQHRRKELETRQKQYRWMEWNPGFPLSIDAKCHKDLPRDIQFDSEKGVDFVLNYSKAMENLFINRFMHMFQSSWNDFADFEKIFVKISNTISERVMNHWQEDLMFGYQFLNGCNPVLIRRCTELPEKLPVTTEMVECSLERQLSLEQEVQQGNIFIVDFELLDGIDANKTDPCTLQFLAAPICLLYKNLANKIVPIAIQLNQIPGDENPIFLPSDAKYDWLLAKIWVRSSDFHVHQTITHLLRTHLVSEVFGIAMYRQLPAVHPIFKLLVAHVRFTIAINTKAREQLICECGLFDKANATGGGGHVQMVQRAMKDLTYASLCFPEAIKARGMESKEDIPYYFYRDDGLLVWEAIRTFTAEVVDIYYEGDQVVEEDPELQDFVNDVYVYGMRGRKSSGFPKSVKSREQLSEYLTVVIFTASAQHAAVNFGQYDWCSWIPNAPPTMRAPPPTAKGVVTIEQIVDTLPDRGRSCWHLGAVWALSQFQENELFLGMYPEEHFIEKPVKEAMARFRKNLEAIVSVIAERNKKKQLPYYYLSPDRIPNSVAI", "test": "Inhibition of human recombinant 5-lipoxygenase-mediated product formation from arachidonic acid assessed as remaining activity at 1 uM after 5 to 10 mins by HPLC analysis", "procedure,_shortened": "(§1)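 Human 5-LO expressed in E. coli BL21 (pT3-5LO) at 37 °C, purified and used at once. Enzyme (0.5 μg/mL in PBS/EDTA with 1 mM ATP) preincubated with compound 5–10 min at 4 °C, prewarmed 30 s at 37 °C, started with 2 mM CaCl₂ + 20 μM AA (±1 μM 13(S)-HpODE), 10 min at 37 °C, stopped with cold methanol, products by HPLC.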"}, "[2]": {"biological_target": "T1, Polyunsaturated fatty acid 5-lipoxygenase (Homo sapiens)", "test": "Selectivity ratio of IC50 for human recombinant 5-lipoxygenase in cell-free system to IC50 for 5-lipoxygenase-mediated 5(S)-H(p)ETE formation in A23187-stimulated PMNL"}, "[3]": {"biological_target": "Prostaglandin G/H synthase 2 (Homo sapiens) (UniProt P35354)", "test": "Inhibition of human recombinant COX-2 mediated formation of 12-HHT from arachidonic acid assessed as remaining activity at 10 uM after 5 mins by HPLC analysis"}, "[4]": {"biological_target": "T2, Prostaglandin E synthase (Homo sapiens) (UniProt O14684)", "T2 sequence (whole entry)": "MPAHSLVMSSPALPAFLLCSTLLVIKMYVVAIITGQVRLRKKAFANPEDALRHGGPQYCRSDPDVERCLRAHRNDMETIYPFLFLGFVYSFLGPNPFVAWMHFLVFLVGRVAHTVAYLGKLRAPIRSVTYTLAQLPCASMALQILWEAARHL", "test": "Inhibition of mPGES-1 in human IL-1beta-stimulated A549 cell microsomes assessed as residual activity by measuring reduction of PGE2 formation from PGH2 at 10 uM after 15 mins by RP-HPLC analysis", "conditions": "Microsome", "procedure,_shortened": "(§2)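 A549 cells in DMEM with 2% FCS for 16 h, induced with IL-1β (1 ng/mL) for 72 h, homogenized. Microsomal pellet (174 000 × g) diluted in 0.1 M potassium phosphate pH 7.4 with 2.5 mM glutathione, given compound or DMSO for 15 min. PGH₂ added (20 μM final), 1 min at 4 °C, stopped with FeCl₂/citric acid. PGE₂ by SPE and RP-HPLC (UV 195 nm), 11β-PGE₂ internal standard. Tested up to 10 μM; IC₅₀ reported only above 50% inhibition at 10 μM.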"}, "[5]": {"test": "Cytotoxicity in human polymorphonuclear leukocytes assessed as cell viability at 10 uM after 30 mins by MTT assay"}, "[6]": {"biological_target": "T1, Polyunsaturated fatty acid 5-lipoxygenase (Homo sapiens)", "test": "Inhibition of human recombinant 5-lipoxygenase-mediated product formation from arachidonic acid assessed as remaining activity at 10 uM after 5 to 10 mins by HPLC analysis", "procedure,_shortened": "as §1"}, "[7]": {"biological_target": "T3, Prostaglandin E synthase (Homo sapiens, UniProt O14684)", "T3 sequence (O14684 whole entry)": "T2 sequence (whole entry)", "test": "Inhibition of mPGES-1 in human IL-1beta-stimulated A549 cell microsomes assessed as reduction of PGE2 formation from PGH2 after 15 mins by RP-HPLC analysis", "parameters": "species or system Microsome", "procedure,_shortened": "as §2"}, "[8]": {"biological_target": "T4, Polyunsaturated fatty acid 5-lipoxygenase (Homo sapiens, UniProt P09917)", "T4 sequence (P09917 whole entry)": "T1 sequence (whole entry)", "test": "Inhibition of human recombinant 5-lipoxygenase-mediated product formation from arachidonic acid after 5 to 10 mins by HPLC analysis", "procedure,_shortened": "as §1"}, "[9]": {"biological_target": "T4, Polyunsaturated fatty acid 5-lipoxygenase", "test": "Inhibition of 5-lipoxygenase-mediated 5(S)-H(p)ETE formation in A23187-stimulated human PMNL incubated 10 mins prior to A23187 challenge"}, "[10]": {"biological_target": "Prostaglandin G/H synthase 1 (Ovis aries) (UniProt P05979)", "test": "Inhibition of ovine COX-1 mediated formation of 12-HHT from arachidonic acid assessed as remaining activity at 10 uM after 5 mins by HPLC analysis"}, "[11]": {"system": "Radical scavenging activity", "test": "Antioxidant activity assessed as DPPH radical scavenging activity at 100 uM", "assay_type": "functional", "procedure,_shortened": "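Non-enzymatic radical scavenging test: reduction of 1,1-diphenyl-2-picrylhydrazyl (DPPH) measured with test compound up to 100 μM; ascorbic acid and L-cysteine run as reference reductants.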"}, "[12]": {"biological_target": "T4, Polyunsaturated fatty acid 5-lipoxygenase", "test": "Inhibition of 5-lipoxygenase in human PMNL S100 supernatant assessed as inhibition of enzyme product formation preincubated for 5 to 10 mins before arachidonic acid addition by HPLC analysis", "procedure,_shortened": "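PMNL (5 × 10⁶/mL in PBS/1 mM EDTA) sonicated, centrifuged 100 000 × g for 1 h at 4 °C. S100 diluted in PBS/EDTA with 1 mM ATP, ±1 mM DTT, and preincubated with compound or 0.3% DMSO 5–10 min at 4 °C. Prewarmed 30 s at 37 °C, started with 2 mM CaCl₂ + 20 μM AA, 10 min at 37 °C, stopped with cold methanol, 5-LO products by HPLC.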"}, "[13]": {"biological_target": "T5, Polyunsaturated fatty acid lipoxygenase ALOX15 (Homo sapiens) (UniProt P16050)", "T5 sequence (whole entry)": "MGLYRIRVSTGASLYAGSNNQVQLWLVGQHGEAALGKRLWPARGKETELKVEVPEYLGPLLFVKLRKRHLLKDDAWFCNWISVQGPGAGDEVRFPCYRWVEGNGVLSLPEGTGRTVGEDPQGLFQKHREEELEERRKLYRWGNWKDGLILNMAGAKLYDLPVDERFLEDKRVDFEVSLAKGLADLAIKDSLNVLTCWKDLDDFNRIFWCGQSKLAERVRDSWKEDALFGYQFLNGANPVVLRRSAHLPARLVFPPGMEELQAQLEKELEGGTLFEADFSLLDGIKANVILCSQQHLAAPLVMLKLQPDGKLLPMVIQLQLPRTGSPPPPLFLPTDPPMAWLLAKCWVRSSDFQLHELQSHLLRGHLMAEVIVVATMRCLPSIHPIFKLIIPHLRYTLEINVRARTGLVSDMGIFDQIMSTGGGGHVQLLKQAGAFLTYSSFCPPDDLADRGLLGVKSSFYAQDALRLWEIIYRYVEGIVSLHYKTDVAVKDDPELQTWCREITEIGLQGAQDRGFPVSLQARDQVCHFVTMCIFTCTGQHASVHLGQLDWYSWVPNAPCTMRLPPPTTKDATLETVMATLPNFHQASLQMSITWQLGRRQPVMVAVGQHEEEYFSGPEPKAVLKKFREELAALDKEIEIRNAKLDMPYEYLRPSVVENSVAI", "test": "Inhibition of 15-lipoxygenase in A23187-stimulated human PMNL assessed as reduction of 15(S)-H(P)ETE formation up to 10 uM preincubated 15 mins by RP-HPLC analysis in presence of exogenous arachidonic acid", "procedure,_shortened": "(§3)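 Freshly isolated human PMNL (5 × 10⁶/mL in PBS pH 7.4 with 1 mg/mL glucose and 1 mM CaCl₂) preincubated with compound 15 min at 37 °C, then stimulated with 2.5 μM A23187 plus exogenous AA for 10 min at 37 °C. Stopped with methanol, PGB₁ added as internal standard, extracted, HPLC: 15(S)-H(p)ETE taken as 15-LO product, 12(S)-H(p)ETE as 12-LO product (platelet-type 12-LO from PMNL-adherent platelets).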"}, "[14]": {"biological_target": "T6, Polyunsaturated fatty acid lipoxygenase ALOX12 (Homo sapiens) (UniProt P18054)", "T6 sequence (whole entry)": "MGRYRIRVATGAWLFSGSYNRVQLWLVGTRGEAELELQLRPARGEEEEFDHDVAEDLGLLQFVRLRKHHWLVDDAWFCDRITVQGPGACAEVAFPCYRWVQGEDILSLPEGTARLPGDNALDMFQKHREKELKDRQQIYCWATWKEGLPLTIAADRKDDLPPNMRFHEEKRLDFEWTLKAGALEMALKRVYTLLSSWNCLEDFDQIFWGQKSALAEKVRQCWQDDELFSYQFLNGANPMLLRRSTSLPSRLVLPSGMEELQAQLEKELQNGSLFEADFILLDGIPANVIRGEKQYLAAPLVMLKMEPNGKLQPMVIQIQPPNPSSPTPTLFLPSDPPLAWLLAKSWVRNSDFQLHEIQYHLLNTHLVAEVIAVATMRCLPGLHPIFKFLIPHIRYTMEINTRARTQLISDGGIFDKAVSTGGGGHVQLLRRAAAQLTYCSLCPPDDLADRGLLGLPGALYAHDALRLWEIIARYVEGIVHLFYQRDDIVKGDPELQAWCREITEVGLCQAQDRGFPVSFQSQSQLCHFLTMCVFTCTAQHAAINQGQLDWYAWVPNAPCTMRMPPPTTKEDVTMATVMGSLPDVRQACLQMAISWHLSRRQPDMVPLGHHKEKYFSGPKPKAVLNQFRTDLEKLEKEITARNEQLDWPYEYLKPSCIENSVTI", "test": "Inhibition of 12-lipoxygenase in A23187-stimulated human PMNL assessed as reduction of 12(S)-H(P)ETE formation up to 10 uM preincubated 15 mins by RP-HPLC analysis in presence of exogenous arachidonic acid", "procedure,_shortened": "as §3"}, "[15]": {"biological_target": "T4, Polyunsaturated fatty acid 5-lipoxygenase", "test": "Inhibition of 5-lipoxygenase-mediated 5(S)-H(p)ETE formation in fMLP-stimulated human PMNL incubated 10 mins prior to fMLP challenge"}, "[16]": {"biological_target": "T6, Polyunsaturated fatty acid lipoxygenase ALOX12 (Homo sapiens)", "test": "Inhibition of 12-lipoxygenase in A23187-stimulated human PMNL assessed as reduction of 12(S)-H(P)ETE formation preincubated 15 mins by RP-HPLC analysis in presence of exogenous arachidonic acid", "procedure,_shortened": "as §3"}, "[17]": {"biological_target": "T5, Polyunsaturated fatty acid lipoxygenase ALOX15 (Homo sapiens)", "test": "Inhibition of 15-lipoxygenase in A23187-stimulated human PMNL assessed as reduction of 15(S)-H(P)ETE formation preincubated 15 mins by RP-HPLC analysis in presence of exogenous arachidonic acid", "procedure,_shortened": "as §3"}},
  "note": "pIC50: −log10 of the molar value. Calls of active or inactive are those of the source. The rule behind the calls is not given here.",
  "data": [
    {"smiles": "CC(C)c1ccc2c(c1)c(SC(C)(C)C)c(CC(C)(C)C(=O)O)n2Cc1ccc(Cl)cc1", "values": [
      {"measurement": "inhibition", "setting": "[1]", "result": "inactive"}
    ]},
    {"smiles": "CCCC/C(=C\\c1cc(OCCC2CCCCC2)ccc1OCc1ccc(C(F)(F)F)cc1)C(=O)O", "values": [
      {"measurement": "Ratio IC50", "setting": "[2]", "result": "> 20"},
      {"measurement": "Activity", "setting": "[3]", "result": 106, "unit": "%"},
      {"measurement": "Activity", "setting": "[4]", "result": 74, "unit": "%"},
      {"measurement": "Activity", "setting": "[5]", "result": "Non-toxic"},
      {"measurement": "Activity", "setting": "[6]", "result": 55.5, "unit": "%"},
      {"measurement": "pIC50", "setting": "[7]", "result": "< 5.00"},
      {"measurement": "pIC50", "setting": "[8]", "result": 5.00},
      {"measurement": "pIC50", "setting": "[9]", "result": 6.40},
      {"measurement": "Activity", "setting": "[10]", "result": 92.3, "unit": "%"}
    ]},
    {"smiles": "N[C@@H](CS)C(=O)O", "values": [
      {"measurement": "Activity", "setting": "[11]", "result": "Active"}
    ]},
    {"smiles": "O=C1O[C@H]([C@@H](O)CO)C(O)=C1O", "values": [
      {"measurement": "Activity", "setting": "[11]", "result": "Active"}
    ]},
    {"smiles": "CCCCCCC(Sc1nc(OCCc2ccccc2)cc(OCCc2ccccc2)n1)C(=O)O", "note": "(stereo unspecified)", "values": [
      {"measurement": "Activity", "setting": "[11]", "result": "inactive"},
      {"measurement": "pIC50", "setting": "[12]", "result": 4.90},
      {"measurement": "pIC50", "setting": "[7]", "result": 5.70},
      {"measurement": "pIC50", "setting": "[8]", "result": 5.55},
      {"measurement": "inhibition", "setting": "[13]", "result": "inactive"},
      {"measurement": "inhibition", "setting": "[14]", "result": "inactive"},
      {"measurement": "pIC50", "setting": "[15]", "result": 6.40}
    ]},
    {"smiles": "Cc1ccc(-c2cc(C(F)(F)F)nn2-c2ccc(S(N)(=O)=O)cc2)cc1", "values": [
      {"measurement": "inhibition", "setting": "[16]", "result": "inactive"},
      {"measurement": "inhibition", "setting": "[17]", "result": "inactive"}
    ]}
  ]
}
